According to ChEMBL document CHEMBL3259813, “Design, synthesis and in vitro and in vivo antitumour activity of 3-benzylideneindolin-2-one derivatives, a novel class of small-molecule inhibitors of the MDM2-p53 interaction” (Eur J Med Chem, 2014):

What was measured:
[1] = tested on: HCT-116; assay: Induction of p53 expression in human HCT116 cells after 48 hrs by Western blotting analysis; assay type: functional, cell-based
Method in brief: (§1)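 p53 wild-type HCT116 cells exposed to a range of concentrations for 48 h, lysed in Tris/NaCl/Triton X-100 buffer with protease inhibitors. Protein assayed by Bio-Rad method, separated by SDS-PAGE, transferred to PVDF, blocked in 5% non-fat milk. Primary antibody 2 h at room temperature, peroxidase secondary, ECL detection; beta-actin as loading control.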

[2] = tested on: Mus musculus; assay: Toxicity in BALB/c mouse allografted with mouse CT26 cells assessed as body weight at 50 mg/kg, ip qd administered for 10 days (reference value: 19.45 gm); assay type: organism-based; design: dose 50 mg/kg, route intraperitoneal; conditions: in vivo, 240 h
[3] = tested on: HCT-116; assay: Induction of p21 expression in human HCT116 cells after 48 hrs by Western blotting analysis; assay type: functional, cell-based; method in brief: as §1
[4] = tested on: MCF7; assay: Antiproliferative activity against human MCF7 cells after 48 hrs by MTT assay; conditions: MCF7, 48 h
[5] = tested on: A549; assay: Antiproliferative activity against human A549 cells after 48 hrs by MTT assay; conditions: A549, 48 h
[6] = tested on: HCT-116; assay: Induction of apoptosis in human HCT116 cells after 48 hrs by propidium iodide staining-based flow cytometry; assay type: functional, cell-based
Method in brief: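 HCT116 cells seeded at 2×10^5/well, grown 48 h, then exposed to compound for 48 h. Cells fixed overnight in 70% ice-cold ethanol, treated with RNase A (100 µg/ml, 30 min, room temperature), stained with propidium iodide (50 µg/mL final). Analysed by flow cytometry.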

[7] = tested on: CT26; assay: Antitumor activity against mouse CT26 cells allografted in ip dosed BALB/c mouse assessed as tumor growth inhibition administered qd for 10 days; assay type: functional, organism-based
Method in brief: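 CT26 cell suspension implanted s.c. in right axilla of BALB/c mice; randomised 10/group. Dosing i.p. once daily for 10 days, starting 24 h after implantation; vehicle and blank control groups. Mice sacrificed 24 h after last dose, tumours excised and weighed; inhibition = (A–B)/A×100%, A and B mean tumour weights of control and treated groups.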

[8] = tested on: Mus musculus; assay: Toxicity in BALB/c mouse allografted with mouse CT26 cells assessed as body weight at 100 mg/kg, ip qd administered for 10 days (reference value: 19.45 gm); assay type: organism-based; design: dose 100 mg/kg, route intraperitoneal; conditions: in vivo, 240 h
[9] = tested on: Mus musculus; assay: Toxicity in BALB/c mouse assessed as death at 500 mg/kg, ip up to 8 days; assay type: organism-based; design: dose 500 mg/kg, route intraperitoneal; conditions: in vivo, 192 h
Method in brief: (§2)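 BALB/c mice randomised into two groups of 10; single intraperitoneal dose of 500 or 1000 mg/kg in 10% DMSO. Animals monitored for death and visible signs of toxicity over 8 days.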

[10] = tested on: Mus musculus; assay: Toxicity in BALB/c mouse assessed as death at 1000 mg/kg, ip after 24 hrs; assay type: organism-based; design: dose 1000 mg/kg, route intraperitoneal; conditions: in vivo; method in brief: as §2
[11] = tested on: HCT-116; assay: Antiproliferative activity against human HCT116 cells expressing wild type p53 after 48 hrs by MTT assay; conditions: HCT-116, 48 h
[12] = tested on: HCT-116; assay: Antiproliferative activity against p53-deficient human HCT116 cells after 48 hrs by MTT assay; conditions: HCT-116, 48 h
[13] = tested on: HCT-116; assay: Induction of MDM2 expression in human HCT116 cells after 48 hrs by Western blotting analysis; assay type: functional, cell-based; method in brief: as §1
[14] = tested on: Mus musculus; assay: Toxicity in BALB/c mouse assessed as visible side effect at 500 mg/kg, ip up to 8 days; assay type: organism-based; design: dose 500 mg/kg, route intraperitoneal; conditions: in vivo, 192 h; method in brief: as §2
[15] = tested on: HCT-116; assay: […] in human HCT116 cells assessed as accumulation at G1 phase at 50 uM after 48 hrs by propidium iodide staining-based flow cytometry (reference value: 62.5%); assay type: functional
Method in brief: (§3)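 HCT116 (wild-type p53) seeded at 2×10^5 cells/well, cultured 48 h, then treated with compound for 48 h. Washed in cold PBS, fixed overnight in 70% ice-cold ethanol, RNase A (100 µg/ml) 30 min at room temperature, stained with propidium iodide (50 µg/mL final). Cell cycle distribution by flow cytometry.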

[16] = tested on: HCT-116; assay: […] in human HCT116 cells assessed as accumulation at S phase at 50 uM after 48 hrs by propidium iodide staining-based flow cytometry (reference value: 24.8%); assay type: functional; method in brief: as §3

Row | Structure (SMILES) | GI50 [4] [µM] | GI50 [5] [µM] | GI50 [11] [µM] | GI50 [12] [µM] | also measured
1 | COc1ccc(/C=C2/C(=O)Nc3ccccc32)c(OC)c1 | 54.1 | 52.5 | 13.4 | 28.1 | Activity [1]: Dose-dependent effect; Activity [2]: 18.95 g; Activity [3]: Dose-dependent effect; Activity [6]: Dose-dependent effect; TGI [7]: Dose-dependent effect; Activity [8]: 18.91 g; Activity [9]: Non-toxic; Activity [10]: Toxic; Activity [13]: Dose-dependent effect; Activity [14]: Non-toxic
2 | COc1ccc(/C=C2/C(=O)Nc3cc(F)ccc32)c(-c2ccc(C#N)cc2)c1 | > 100 | > 100 | 17.1 | 109 | 
3 | CCCOc1ccc(/C=C2/C(=O)Nc3ccccc32)c(OCCC)c1 | 54 | 42.4 | 14.4 | 21.3 | 
4 | COc1ccc(C2=N[C@@H](c3ccc(Cl)cc3)[C@@H](c3ccc(Cl)cc3)N2C(=O)N2CCNC(=O)C2)c(OC(C)C)c1 [NUTLIN-3] | 48.7 | 47.6 | 32.1 | 55.7 | Activity [6]: Dose-dependent effect; Activity [15]: 53%; Activity [16]: 8.7%
5 | COc1ccc(/C=C2/C(=O)Nc3ccc(Cl)cc32)c(OC)c1 | > 100 | > 100 | 49.2 | 126 | 
6 | CC(C)Oc1ccc(/C=C2/C(=O)Nc3cc(Cl)ccc32)c(OC(C)C)c1 | 42.9 | 30.4 | 23.4 | 42 | 
7 | CC(C)Oc1ccc(/C=C2/C(=O)Nc3ccc(Cl)cc32)c(OC(C)C)c1 | 55.7 | 42.6 | 29.7 | 37.7 | 
8 | COc1ccc(/C=C2/C(=O)Nc3ccc(Cl)cc32)c(-c2ccc(C#N)cc2)c1 | > 100 | > 100 | 27.1 | 124 | 
9 | COc1ccc(/C=C2/C(=O)Nc3ccc(F)cc32)c(-c2ccc(Cl)cc2)c1 | > 100 | 58.8 | 15.3 | 27.3 | 
10 | CCCOc1ccc(/C=C2/C(=O)Nc3ccc(Cl)cc32)c(OCCC)c1 | 58.4 | 30.2 | 21 | 26.1 | 
11 | COc1ccc(/C=C2/C(=O)Nc3ccc(Cl)cc32)c(Br)c1 | > 100 | > 100 | 53.4 | 115 | 
12 | COc1ccc(/C=C2/C(=O)Nc3cc(F)ccc32)c(OC)c1 | 88.4 | > 100 | 26.9 | 65.5 | 
13 | COc1cccc(/C=C2/C(=O)Nc3cc(Cl)ccc32)c1-c1ccc(C#N)cc1 | > 100 | 81.6 | 48.3 | 110 | 
14 | COc1ccc(/C=C2/C(=O)Nc3ccc(Cl)cc32)c(-c2ccc(Cl)cc2)c1 | > 100 | 86.7 | 32.2 | 135 | 
